Source: paper PMC5532717 (ACS Central Science, 2017)

Experiments:
[1] = target: T1, GBA2 (Homo sapiens, UniProt Q9HCG7); assay: In vitro apparent IC50, GBA2 overexpressing HEK293T lysate, 4-MU-β-Glc; assay type: biochemical
T1 sequence (Q9HCG7 1-927): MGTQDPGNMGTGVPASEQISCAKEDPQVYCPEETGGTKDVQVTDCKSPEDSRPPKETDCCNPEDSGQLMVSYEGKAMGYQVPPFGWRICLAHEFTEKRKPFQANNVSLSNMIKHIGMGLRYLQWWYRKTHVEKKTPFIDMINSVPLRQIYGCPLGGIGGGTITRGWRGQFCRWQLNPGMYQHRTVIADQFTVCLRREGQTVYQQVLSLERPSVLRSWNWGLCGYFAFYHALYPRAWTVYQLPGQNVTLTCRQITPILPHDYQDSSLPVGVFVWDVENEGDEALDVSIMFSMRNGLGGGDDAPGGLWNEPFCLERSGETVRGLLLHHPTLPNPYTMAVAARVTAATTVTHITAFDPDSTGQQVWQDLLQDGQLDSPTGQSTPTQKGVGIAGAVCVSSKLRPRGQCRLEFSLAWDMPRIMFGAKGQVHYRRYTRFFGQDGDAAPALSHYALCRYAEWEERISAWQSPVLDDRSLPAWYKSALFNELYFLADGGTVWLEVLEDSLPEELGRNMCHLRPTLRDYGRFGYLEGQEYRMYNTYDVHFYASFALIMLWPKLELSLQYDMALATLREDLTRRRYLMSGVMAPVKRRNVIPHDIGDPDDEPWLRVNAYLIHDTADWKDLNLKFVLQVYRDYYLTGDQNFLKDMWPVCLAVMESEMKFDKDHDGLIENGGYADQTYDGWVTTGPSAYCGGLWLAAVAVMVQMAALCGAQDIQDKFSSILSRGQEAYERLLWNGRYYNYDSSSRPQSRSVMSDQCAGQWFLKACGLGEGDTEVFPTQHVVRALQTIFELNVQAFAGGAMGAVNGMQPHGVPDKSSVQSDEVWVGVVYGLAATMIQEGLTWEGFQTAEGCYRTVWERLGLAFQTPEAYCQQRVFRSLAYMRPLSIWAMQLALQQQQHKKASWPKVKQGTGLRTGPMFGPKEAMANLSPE
Summary of the method: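 The enzyme source was GBA2-overexpressing HEK293T lysate or recombinant human GAA. It was preincubated 30 min at 37 °C with a range of test compound concentrations, then transferred into 4-MU glucoside substrate mixture to measure residual activity. Quenched with 1 M NaOH–glycine pH 10.3; 4-MU fluorescence at λex 366/λem 445 nm. Apparent IC50 is the mean of three technical replicates.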

[2] = target: T2, GANAB (Mus musculus, UniProt Q8BHN3); assay: Competitive ABPP against probe 13 in mouse gastrointestinal lysate; assay type: biochemical; details: mouse intestine lysate, 1 h at 37 °C
T2 sequence (Q8BHN3 33-944): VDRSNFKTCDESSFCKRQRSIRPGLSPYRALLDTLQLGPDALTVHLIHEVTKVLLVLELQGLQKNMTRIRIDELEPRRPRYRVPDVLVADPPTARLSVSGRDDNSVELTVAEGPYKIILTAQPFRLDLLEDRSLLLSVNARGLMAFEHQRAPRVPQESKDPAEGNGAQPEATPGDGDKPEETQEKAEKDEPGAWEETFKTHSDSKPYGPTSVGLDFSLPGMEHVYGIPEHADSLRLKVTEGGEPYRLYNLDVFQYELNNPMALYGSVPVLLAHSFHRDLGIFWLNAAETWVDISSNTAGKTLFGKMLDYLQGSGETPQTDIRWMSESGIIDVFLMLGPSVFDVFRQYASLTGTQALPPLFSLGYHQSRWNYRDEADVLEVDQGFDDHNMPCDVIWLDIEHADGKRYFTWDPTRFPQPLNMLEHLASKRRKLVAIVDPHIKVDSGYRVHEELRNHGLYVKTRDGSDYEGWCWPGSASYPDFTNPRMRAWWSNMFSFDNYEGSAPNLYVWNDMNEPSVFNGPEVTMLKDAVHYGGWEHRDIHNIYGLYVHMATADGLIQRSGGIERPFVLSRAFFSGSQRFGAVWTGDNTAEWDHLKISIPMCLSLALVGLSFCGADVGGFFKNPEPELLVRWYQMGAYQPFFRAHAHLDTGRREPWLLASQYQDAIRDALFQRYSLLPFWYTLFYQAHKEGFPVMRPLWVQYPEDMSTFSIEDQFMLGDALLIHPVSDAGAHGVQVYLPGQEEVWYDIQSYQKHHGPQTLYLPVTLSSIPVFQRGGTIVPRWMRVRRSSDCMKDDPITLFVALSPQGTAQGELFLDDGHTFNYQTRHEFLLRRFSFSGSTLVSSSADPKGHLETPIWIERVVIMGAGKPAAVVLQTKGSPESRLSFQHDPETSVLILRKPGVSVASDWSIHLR
T2 sequence (O08795 15-521 partner): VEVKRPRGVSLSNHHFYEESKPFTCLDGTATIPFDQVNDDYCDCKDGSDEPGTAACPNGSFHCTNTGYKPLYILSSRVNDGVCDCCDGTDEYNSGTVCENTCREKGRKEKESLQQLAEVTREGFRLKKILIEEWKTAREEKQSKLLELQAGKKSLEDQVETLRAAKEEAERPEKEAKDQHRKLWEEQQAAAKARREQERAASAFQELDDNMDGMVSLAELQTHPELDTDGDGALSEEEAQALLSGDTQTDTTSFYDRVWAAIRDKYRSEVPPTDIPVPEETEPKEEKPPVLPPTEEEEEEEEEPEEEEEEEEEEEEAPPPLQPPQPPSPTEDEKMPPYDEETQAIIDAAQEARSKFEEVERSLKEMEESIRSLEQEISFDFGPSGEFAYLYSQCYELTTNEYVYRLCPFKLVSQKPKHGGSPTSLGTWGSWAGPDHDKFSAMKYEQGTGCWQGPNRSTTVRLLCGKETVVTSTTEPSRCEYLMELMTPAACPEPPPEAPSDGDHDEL
Summary of the method: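 Mixed mouse duodenum, jejunum and ileum homogenates were made in 25 mM potassium phosphate pH 6.5 with protease inhibitors (40 μg protein). Held 5 min on ice in McIlvaine buffer pH 4 or 7. Incubated 1 h at 37 °C with test compound (final 150 to 0.005 μM, plus 0), then probe 13 for 30 min at 37 °C. Boiled in Laemmli buffer, 10% SDS–PAGE, Cy5 fluorescence scan.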

IC50 [1]: > 100 µM
inhibition of probe 13 labeling of GANAB [2]: inhibited
Compound: O=S1(=O)O[C@@H]2[C@H](O)[C@@H](O)[C@H](O)[C@@H](CO)[C@@H]2O1 [Compound 5, 1,6-epi-cyclophellitol cyclosulfate]
